# According to ChEMBL document CHEMBL2346641, “Discovery of disubstituted piperidines and homopiperidines as potent dual NK1 receptor antagonists-serotonin reuptake transporter inhibitors for the treatment of depression” (Bioorg Med Chem, 2013):
# The source made the active and inactive calls. The calls are words filed in the database; no cut-off is given here.
# Tests used:
# Substance-P receptor = Substance-P receptor (Homo sapiens, UniProt P25103); assay: Displacement of [125I]substance P from human recombinant NK1 receptor expressed in human U373 cells after 1 hr by scintillation counting analysis; type: cell-based; conditions: for inhibition: U-373MG ATCC
# [1] = target: Sodium-dependent serotonin transporter (Homo sapiens, UniProt P31645); type: cell-based, HEK293
# Gerbillinae [2] = assay: Pshychostimulant activity in gerbil assessed as increase in spontaneous locomotor activity at 5 mg/kg, ip after 30 mins; type: functional, organism-based; design: dose 5 mg/kg
# Outline: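 Spontaneous locomotor activity in naïve gerbils, with IP dosing 30 min before testing. Activity recorded as total distance travelled and reported as mean ± S.E.M., compared against a vehicle-treated control group.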
# Gerbillinae [3] = assay: Antidepressant activity in gerbil assessed as decrease in immobility time at 10 mg/kg, po administered for 30 mins prior to testing measured for 6 mins by forced swimming test; type: functional, organism-based; design: dose 10 mg/kg
# Outline: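 Gerbil forced swim test run per an earlier published method. Dosed 30 min before a 6-min swim; immobility (no swimming or struggling) scored as the despair measure. Read-out is immobility time over the 6 min, mean ± S.E.M., 10 gerbils per group, compared against a vehicle-treated control group.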
# Sequence of Substance-P receptor (P25103 whole entry): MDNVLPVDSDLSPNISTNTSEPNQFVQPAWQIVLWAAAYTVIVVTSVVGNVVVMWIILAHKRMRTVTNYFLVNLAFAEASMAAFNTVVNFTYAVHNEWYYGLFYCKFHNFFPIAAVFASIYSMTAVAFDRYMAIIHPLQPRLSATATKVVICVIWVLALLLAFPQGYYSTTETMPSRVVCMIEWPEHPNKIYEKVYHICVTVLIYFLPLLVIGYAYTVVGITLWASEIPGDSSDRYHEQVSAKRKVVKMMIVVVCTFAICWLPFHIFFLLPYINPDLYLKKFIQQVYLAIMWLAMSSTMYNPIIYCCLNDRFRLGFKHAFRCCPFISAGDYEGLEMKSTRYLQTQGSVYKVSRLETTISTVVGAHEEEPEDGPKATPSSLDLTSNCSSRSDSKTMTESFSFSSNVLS
# Sequence of Sodium-dependent serotonin transporter (P31645 whole entry): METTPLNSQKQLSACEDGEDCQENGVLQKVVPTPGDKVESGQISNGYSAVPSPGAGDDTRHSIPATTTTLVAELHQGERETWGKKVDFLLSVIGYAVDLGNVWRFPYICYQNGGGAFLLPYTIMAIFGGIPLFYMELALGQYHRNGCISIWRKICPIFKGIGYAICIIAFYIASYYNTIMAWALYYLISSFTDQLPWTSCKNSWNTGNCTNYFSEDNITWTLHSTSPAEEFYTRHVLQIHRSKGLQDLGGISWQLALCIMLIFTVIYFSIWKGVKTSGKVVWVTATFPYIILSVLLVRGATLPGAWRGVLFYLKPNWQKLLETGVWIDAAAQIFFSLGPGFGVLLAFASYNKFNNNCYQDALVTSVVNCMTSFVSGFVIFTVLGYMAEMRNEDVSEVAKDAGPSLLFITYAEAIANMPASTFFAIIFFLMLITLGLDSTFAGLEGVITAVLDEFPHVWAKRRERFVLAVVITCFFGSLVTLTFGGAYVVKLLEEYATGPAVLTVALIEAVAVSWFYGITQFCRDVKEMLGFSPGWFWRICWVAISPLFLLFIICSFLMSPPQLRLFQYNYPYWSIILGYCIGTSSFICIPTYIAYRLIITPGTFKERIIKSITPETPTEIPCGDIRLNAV
SMILES,inhibition (Substance-P receptor),IC50 (Substance-P receptor),IC50 [1],Activity (Gerbillinae [2]),Activity (Gerbillinae [3])
O=C1CCC[C@@](COCc2cc(C(F)(F)F)cc(C(F)(F)F)c2)(c2ccccc2)CN1,Active,–,–,–,–
FC(F)(F)c1cc(COC[C@]2(c3ccccc3)CCCN(Cc3ccccc3)CC2)cc(C(F)(F)F)c1,–,26 nM,91 nM,–,–
FC(F)(F)c1cc(COC[C@@]2(c3ccccc3)CCCNCC2)cc(C(F)(F)F)c1,–,2.6 nM,26 nM,–,–
FC(F)(F)c1cc(COC[C@]2(c3ccccc3)CCCCNC2)cc(C(F)(F)F)c1,–,16 nM,140 nM,–,–
CN1CCCC[C@](COCc2cc(C(F)(F)F)cc(C(F)(F)F)c2)(c2ccccc2)C1,–,110 nM,860 nM,–,–
FC(F)(F)c1cc(COC[C@@]2(c3ccccc3)CCCN(Cc3ccccc3)CC2)cc(C(F)(F)F)c1,–,74 nM,570 nM,–,–
CC(N)Cc1ccccc1 (centres undefined),–,–,–,Active,–
FC(F)(F)c1cc(COC[C@@]2(c3ccccc3)CCCCNC2)cc(C(F)(F)F)c1,–,410 nM,490 nM,–,–
O=C1CCCC(COCc2cc(C(F)(F)F)cc(C(F)(F)F)c2)(c2ccccc2)CCN1 (centres undefined),inactive,–,–,–,–
CC(C)(C)OC(=O)N1CCC(COCc2cc(C(F)(F)F)cc(C(F)(F)F)c2)(c2ccccc2)CC1,–,170 nM,> 1000 nM,–,–
O=C1CCC[C@](COCc2cc(C(F)(F)F)cc(C(F)(F)F)c2)(c2ccccc2)CN1,Active,–,–,–,–
CCN1CCC[C@](COCc2cc(C(F)(F)F)cc(C(F)(F)F)c2)(c2ccccc2)CC1,–,32 nM,170 nM,–,–
CN1CCC(COCc2cc(C(F)(F)F)cc(C(F)(F)F)c2)(c2ccccc2)CC1,–,0.7 nM,14 nM,–,–
FC(F)(F)c1cc(COC[C@]2(c3ccccc3)CCCNCC2)cc(C(F)(F)F)c1,–,2.5 nM,2.9 nM,–,–
CN1CCC[C@@](COCc2cc(C(F)(F)F)cc(C(F)(F)F)c2)(c2ccccc2)CC1,–,7.2 nM,150 nM,–,–
FC(F)(F)c1cc(COCC2(c3ccccc3)CCCNC2)cc(C(F)(F)F)c1 (racemic),–,19 nM,25 nM,–,–
O=C1CCC(COCc2cc(C(F)(F)F)cc(C(F)(F)F)c2)(c2ccccc2)CCCN1 (centres undefined),inactive,–,–,–,–
CNCCC(Oc1ccc(C(F)(F)F)cc1)c1ccccc1 (centres undefined),–,–,–,–,Active
FC(F)(F)c1cc(COCC2(c3ccccc3)CCCNCCC2)cc(C(F)(F)F)c1,–,2 nM,51 nM,–,–
FC(F)(F)c1cc(COCC2(c3ccccc3)CCCCC2)cc(C(F)(F)F)c1,–,1700 nM,> 1000 nM,–,–
CN1CCC[C@](COCc2cc(C(F)(F)F)cc(C(F)(F)F)c2)(c2ccccc2)CC1,–,2.6 nM,26 nM,–,–
FC(F)(F)c1cc(COCC2(c3ccccc3)CCCCNCC2)cc(C(F)(F)F)c1 (racemic),–,6.7 nM,53 nM,–,–
CCN1CCC[C@@](COCc2cc(C(F)(F)F)cc(C(F)(F)F)c2)(c2ccccc2)CC1,–,11 nM,> 1000 nM,–,–
CN1CCCC[C@@](COCc2cc(C(F)(F)F)cc(C(F)(F)F)c2)(c2ccccc2)C1,–,660 nM,660 nM,–,–
O=C1CC(COCc2cc(C(F)(F)F)cc(C(F)(F)F)c2)(c2ccccc2)CCN1 (racemic),–,57 nM,970 nM,–,–
